Experimental data as given in ChEMBL document CHEMBL1132437, “Synthesis and antimicrobial activity of 4H-4-oxoquinolizine derivatives: consequences of structural modification at the C-8 position” (1999).
In brackets after ≈: the same amount, converted by molar mass.

Tests used:
Escherichia coli [1] = assay: In vivo efficacy against Escherichia coli JUHL in mouse protection test after subcutaneous administration; format: functional; conditions: Escherichia coli, sc; read-out: ED50
Procedure, shortened: (§1)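 Mouse protection model: mice infected intravenously with 100-fold LD50 of the organism. Compound given by subcutaneous injection or oral gavage at 1 and 5 h after infection, over a dose range. Deaths tracked for 7 days post-inoculation. ED50 is the dose giving 50% survival of treated mice over the trial.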

Staphylococcus aureus [2] = assay: In vitro antibacterial activity against gram-positive Staphylococcus aureus NCTC 10649M; format: functional
Procedure, shortened: (§2)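 Agar dilution MIC determination following the National Committee for Clinical Laboratory Standards recommendations.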

Mus musculus [3] = assay: In vivo efficacy against Streptococcus pneumoniae ATCC 6303 in mouse protection test after administration by oral gavage; format: functional; procedure, shortened: as §1
Pseudomonas aeruginosa [4] = assay: In vitro antibacterial activity against Gram-negative Pseudomonas aeruginosa 5007; format: functional; procedure, shortened: as §2
Streptococcus pyogenes = assay: In vitro antibacterial activity against gram positive Streptococcus pyogenes 930; format: functional; procedure, shortened: as §2
Staphylococcus aureus [5] = assay: In vivo efficacy against Staphylococcus aureus NCTC 10649M in mouse protection test after p.o. administration.; format: functional; conditions: Staphylococcus aureus, po; read-out: ED50; procedure, shortened: as §1
Mus musculus [6] = assay: In vivo efficacy against Staphylococcus aureus NCTC 10649M in mouse protection test
Staphylococcus aureus [7] = assay: In vitro antibacterial activity against gram-positive Staphylococcus aureus 1775; format: functional; procedure, shortened: as §2
Pseudomonas aeruginosa [8] = assay: In vitro antibacterial activity against gram negative P. aeruginosa DPHP 5263; format: functional; procedure, shortened: as §2
Pseudomonas aeruginosa [9] = assay: In vivo efficacy against Pseudomonas aeruginosa 5007 in mouse protection test after subcutaneous administration; format: functional; conditions: Pseudomonas aeruginosa, sc; read-out: ED50; procedure, shortened: as §1
Enterococcus faecium = assay: In vitro antibacterial activity against gram-positive Enterococcus faecium ATCC 8043; format: functional; procedure, shortened: as §2
Escherichia coli [10] = assay: In vitro antibacterial activity against gram negative Escherichia coli KNK 437; format: functional; procedure, shortened: as §2
Escherichia coli [11] = assay: In vivo efficacy against Escherichia coli JUHL in mouse protection test after p.o. administration.; format: functional; conditions: Escherichia coli, po; read-out: ED50; procedure, shortened: as §1
Burkholderia cepacia = assay: In vitro antibacterial activity against gram negative Pseudomonas cepacia 2961; format: functional; procedure, shortened: as §2
Pseudomonas aeruginosa [12] = assay: (§3) In vivo efficacy against Pseudomonas aeruginosa 5007 in mouse protection test after administration by oral gavage; format: functional; conditions: Pseudomonas aeruginosa, po; read-out: ED50; procedure, shortened: as §1
Streptococcus pneumoniae = assay: In vivo efficacy against Streptococcus pneumoniae ATCC 6303 in mouse protection test after s.c. administration.; format: functional; conditions: Streptococcus pneumoniae, sc; read-out: ED50; procedure, shortened: as §1
Mus musculus [13] = assay: In vivo efficacy against Pseudomonas aeruginosa 5007 in mouse protection test after administration by oral gavage.; format: functional; procedure, shortened: as §1
Staphylococcus aureus [14] = assay: In vivo efficacy against Staphylococcus aureus NCTC 10649M in mouse; format: functional; procedure, shortened: as §1
Mus musculus [15] = assay: IIn vivo efficacy against Escherichia coli JUHL in mouse protection test after administration by oral gavage; format: functional; procedure, shortened: as §1
Mus musculus [16] = assay: In vivo efficacy against Pseudomonas aeruginosa 5007 in mouse protection test […]; format: functional; procedure, shortened: as §1
Mus musculus [17] = assay: In vivo efficacy against Streptococcus pneumoniae ATCC 6303 in mouse protection test after administration by oral gavage.; format: functional; procedure, shortened: as §1
Escherichia coli [18] = assay: In vitro antibacterial activity against Escherichia coli KNK 437 a ciprofloxacin less sensitive strain; format: functional; procedure, shortened: as §2
Mus musculus [19] = assay: In vivo efficacy against Escherichia coli JUHL in mouse protection test after administration by oral gavage.; format: functional; procedure, shortened: as §1
Mus musculus [20] = assay: as §3; format: functional; procedure, shortened: as §1
Mus musculus [21] = assay: InIn vivo efficacy against Escherichia coli JUHL in mouse protection test after administration by oral gavage; format: functional; procedure, shortened: as §1
[22] = Staphylococcus aureus, NCTC 10649, read-out: MIC
[23] = Staphylococcus aureus, read-out: ED50
[24] = Pseudomonas aeruginosa, read-out: MIC
[25] = Streptococcus pyogenes, read-out: MIC
[26] = Staphylococcus aureus, read-out: MIC
[27] = Pseudomonas aeruginosa, DPHP 5263, read-out: MIC
[28] = Enterococcus faecium, ATCC 8043, read-out: MIC
[29] = Escherichia coli, read-out: MIC
[30] = Burkholderia cepacia, read-out: MIC

MIC (Staphylococcus aureus [2]) [µg/mL] | MIC (Pseudomonas aeruginosa [4]) [µg/mL] | MIC (Streptococcus pyogenes) [µg/mL] | MIC (Staphylococcus aureus [7]) [µg/mL] | MIC (Pseudomonas aeruginosa [8]) [µg/mL] | MIC (Staphylococcus aureus [2]; [22]) [µg/mL] | MIC (Pseudomonas aeruginosa [4]; [24]) [µg/mL] | MIC (Streptococcus pyogenes; [25]) [µg/mL] | MIC (Staphylococcus aureus [7]; [26]) [µg/mL] | MIC (Pseudomonas aeruginosa [8]; [27]) [µg/mL] | MIC (Enterococcus faecium; [28]) [µg/mL] | MIC (Escherichia coli [10]; [29]) [µg/mL] | MIC (Burkholderia cepacia; [30]) [µg/mL] | SMILES | ED50 (Escherichia coli [1]) [mg/kg] | ED50 (Mus musculus [3]) [mg/kg] | ED50 (Staphylococcus aureus [5]) [mg/kg] | ED50 (Pseudomonas aeruginosa [9]) [mg/kg] | ED50 (Escherichia coli [11]) [mg/kg] | ED50 (Streptococcus pneumoniae) [mg/kg] | ED50 (Staphylococcus aureus [14]; [23]) [mg/kg] | other results
0.05 (≈ 0.13 µM) | 0.39 (≈ 1.01 µM) | 0.05 (≈ 0.13 µM) | 0.78 (≈ 2.02 µM) | 3.1 (≈ 8.04 µM) | – | – | – | – | – | – | – | – | Cc1c(N2C[C@@H](N)[C@H](C3CC3)C2)c(F)cn2c(=O)c(C(=O)O)cc(C3CC3)c12 (stereo in doubt) | 3.4 | 25 | 10.9 | > 32 | 10 | 8 | – | ED50 (Mus musculus [6]): 1.5 mg/kg; MIC (Enterococcus faecium): 0.1 µg/mL (≈ 0.259 µM); MIC (Escherichia coli [10]): 0.2 µg/mL (≈ 0.519 µM); MIC (Burkholderia cepacia): 1.56 µg/mL (≈ 4.05 µM); ED50 (Pseudomonas aeruginosa [12]): > 50 mg/kg
0.01 (≈ 0.029 µM) | 0.05 (≈ 0.145 µM) | 0.02 (≈ 0.0579 µM) | 0.78 (≈ 2.26 µM) | 0.39 (≈ 1.13 µM) | – | – | – | – | – | – | – | – | Cc1c(N2CC[C@H](N)C2)c(F)cn2c(=O)c(C(=O)O)cc(C3CC3)c12 (stereo in doubt; -(S)-3i) [ABT-719] | – | – | – | – | – | – | – | MIC (Escherichia coli [18]): 0.02 µg/mL (≈ 0.0579 µM); MIC (Enterococcus faecium): 0.02 µg/mL (≈ 0.0579 µM); MIC (Burkholderia cepacia): 0.39 µg/mL (≈ 1.13 µM)
– | – | – | – | – | 0.01 (≈ 0.0268 µM) | 0.39 (≈ 1.04 µM) | 0.02 (≈ 0.0536 µM) | 0.39 (≈ 1.04 µM) | – | 0.05 (≈ 0.134 µM) | 0.39 (≈ 1.04 µM) | 3.1 (≈ 8.3 µM) | Cc1c(N2CC[C@H](C)[C@@H](N)C2)c(F)cn2c(=O)c(C(=O)O)cc(C3CC3)c12 | 1.7 | – | 1.9 | – | – | – | 0.5 | ED50 (Mus musculus [21]): 2.3 mg/kg
– | – | – | – | – | 0.02 (≈ 0.0519 µM) | 0.39 (≈ 1.01 µM) | 0.05 (≈ 0.13 µM) | 0.39 (≈ 1.01 µM) | 12.5 (≈ 32.4 µM) | 0.2 (≈ 0.519 µM) | 0.2 (≈ 0.519 µM) | 0.39 (≈ 1.01 µM) | Cc1c(N2CC[C@H](NC3CC3)C2)c(F)cn2c(=O)c(C(=O)O)cc(C3CC3)c12 | 5 | 23.1 | 25 | > 32 | 16.5 | > 8 | 3.6 | ED50 (Mus musculus [16]): > 50 mg/kg

The remaining lines, values behind:

SMILES | MIC (Staphylococcus aureus [2]) [µg/mL] | MIC (Pseudomonas aeruginosa [4]) [µg/mL] | MIC (Streptococcus pyogenes) [µg/mL] | MIC (Staphylococcus aureus [7]) [µg/mL] | MIC (Pseudomonas aeruginosa [8]) [µg/mL] | MIC (Staphylococcus aureus [2]; [22]) [µg/mL] | MIC (Pseudomonas aeruginosa [4]; [24]) [µg/mL] | MIC (Streptococcus pyogenes; [25]) [µg/mL] | MIC (Staphylococcus aureus [7]; [26]) [µg/mL] | MIC (Pseudomonas aeruginosa [8]; [27]) [µg/mL] | MIC (Enterococcus faecium; [28]) [µg/mL] | MIC (Escherichia coli [10]; [29]) [µg/mL] | MIC (Burkholderia cepacia; [30]) [µg/mL] | ED50 (Escherichia coli [1]) [mg/kg] | ED50 (Mus musculus [3]) [mg/kg] | ED50 (Staphylococcus aureus [5]) [mg/kg] | ED50 (Pseudomonas aeruginosa [9]) [mg/kg] | ED50 (Escherichia coli [11]) [mg/kg] | ED50 (Streptococcus pneumoniae) [mg/kg] | ED50 (Staphylococcus aureus [14]; [23]) [mg/kg] | other results
Cc1c(N2C[C@H]3NCCO[C@@H]3C2)c(F)cn2c(=O)c(C(=O)O)cc(C3CC3)c12 | – | – | – | – | – | 0.05 (≈ 0.129 µM) | 1.56 (≈ 4.03 µM) | 0.2 (≈ 0.516 µM) | 0.78 (≈ 2.01 µM) | 25 (≈ 64.5 µM) | 0.2 (≈ 0.516 µM) | 0.78 (≈ 2.01 µM) | 3.1 (≈ 8 µM) | > 5 | – | 11.5 | > 32 | – | – | 6 | ED50 (Mus musculus [13]): > 50 mg/kg; ED50 (Mus musculus [15]): > 20 mg/kg
CN[C@@H]1CN(c2c(F)cn3c(=O)c(C(=O)O)cc(C4CC4)c3c2C)C[C@H]1C (stereo in doubt; 3v) | 0.02 (≈ 0.0536 µM) | 0.39 (≈ 1.04 µM) | 0.2 (≈ 0.536 µM) | 1.56 (≈ 4.18 µM) | 12.5 (≈ 33.5 µM) | – | – | – | – | – | – | – | – | 2.8 | – | 6.3 | 16.1 | 9.1 | 5 | 1.6 | ED50 (Mus musculus [16]): > 50 mg/kg; ED50 (Mus musculus [17]): 13 mg/kg; MIC (Enterococcus faecium): 0.2 µg/mL (≈ 0.536 µM); MIC (Escherichia coli [10]): 0.2 µg/mL (≈ 0.536 µM); MIC (Burkholderia cepacia): 1.56 µg/mL (≈ 4.18 µM)
Cc1c(N2CC[C@@H](C)[C@H](N)C2)c(F)cn2c(=O)c(C(=O)O)cc(C3CC3)c12 | – | – | – | – | – | – | – | – | – | – | – | – | – | 0.6 | 1 | 4.3 | 24.5 | 3 | 2.1 | 1 | ED50 (Mus musculus [13]): > 50 mg/kg
CCN[C@H]1CCN(c2c(F)cn3c(=O)c(C(=O)O)cc(C4CC4)c3c2C)C1 | – | – | – | – | – | 0.05 (≈ 0.134 µM) | 0.39 (≈ 1.04 µM) | 0.1 (≈ 0.268 µM) | 1.56 (≈ 4.18 µM) | 6.2 (≈ 16.6 µM) | 0.1 (≈ 0.268 µM) | 0.2 (≈ 0.536 µM) | 3.1 (≈ 8.3 µM) | 0.6 | – | 7.7 | > 8 | – | 2.9 | 1 | ED50 (Mus musculus [17]): 7.9 mg/kg; ED50 (Mus musculus [19]): 3 mg/kg; ED50 (Mus musculus [20]): > 50 mg/kg
Cc1c(N2C[C@@H]3OCCN[C@@H]3C2)c(F)cn2c(=O)c(C(=O)O)cc(C3CC3)c12 | – | – | – | – | – | 0.002 (≈ 0.00516 µM) | 1.56 (≈ 4.03 µM) | 0.1 (≈ 0.258 µM) | 0.78 (≈ 2.01 µM) | 100 (≈ 258 µM) | 0.1 (≈ 0.258 µM) | 0.78 (≈ 2.01 µM) | 6.2 (≈ 16 µM) | > 5 | – | – | – | – | – | 2.7 | ED50 (Staphylococcus aureus [14]): 4.8 mg/kg; ED50 (Mus musculus [15]): > 20 mg/kg
